# Bioassay records deposited in PubChem BioAssay by Broad Institute.
# dFosB act = mouse delta FosB homodimer activation; activation, % at 25 µM; purified delta FosB, TAMRA-CDK5 oligo fluorescence polarization; percent of positive-control signal above neutral wells; AID 493131; hit rate 0.99% among 340,000;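 active = mean activation above about 17%, with every replicate also reaching it, limit read from the data, passing the limit was not always enough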
# Target sequence (P13346 whole entry, looked up): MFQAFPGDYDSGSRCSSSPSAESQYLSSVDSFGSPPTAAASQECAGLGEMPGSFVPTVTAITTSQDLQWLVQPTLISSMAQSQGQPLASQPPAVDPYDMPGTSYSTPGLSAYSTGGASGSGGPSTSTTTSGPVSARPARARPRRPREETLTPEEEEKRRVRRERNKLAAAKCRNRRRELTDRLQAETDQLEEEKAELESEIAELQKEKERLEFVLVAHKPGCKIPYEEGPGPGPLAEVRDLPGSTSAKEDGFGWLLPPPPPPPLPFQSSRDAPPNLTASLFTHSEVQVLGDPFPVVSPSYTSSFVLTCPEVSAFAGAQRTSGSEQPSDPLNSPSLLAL
# miR-122 sensor = miR-122 inhibition in Huh7 cells; hit rate 0.3% among 340,000; AID 602342; activation (reporter increase), % at 12.5 µM; Huh7 miR-122 Renilla luciferase sensor, 48 h; neutral wells = 0, positive control = 100;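 active = mean replicate activation score at least 90 and every replicate individually at or above 90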;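 note: higher luciferase means less miR-122 activity so hits act as miR-122 inhibitors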
# Rtt109 HAT inh = C. albicans Rtt109 histone acetyltransferase inhibition. inhibition, % at 34.9 µM. hit rate 0.16% among 330,000. purified Rtt109/Vps75, ThioGlo CoA-SH fluorescence, 4 h. Q5AAJ8;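 active = inhibition of at least 50% in every replicate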
# INS-1E GSIS act = GLuc luminescence reporter in INS-1E cells, primary screen for activators of glucose-dependent secretion of insulin; INS-1E GLuc reporter insulin secretion, 2-3 h; activation, % at 16.6 µM; hit rate 0.61% among 370,000; AID 743287;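 active = lowest replicate activation of at least 40%, so every replicate reaches that level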;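 note: 0% = median of neutral control wells and 100% = median of IBMX positive control wells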
# Cneo AK release = Cryptococcus neoformans lysis via adenylate kinase release | C. neoformans lysis, adenylate kinase release luminescence, 4 h; normalised: neutral wells 0, clomiphene wells 100 | lysis activity, % at 15 µM | hit rate 0.2% among 360,000 | AID 651654;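 active = mean lysis activity across replicates of at least 80%, whatever share of replicates individually reach that level; inactive = mean lysis activity below 80%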
#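 Schedule: static 4 h at 37 °C with compound, 1 h detection; system: C. neoformans cells; benchmarks: Clomiphene as positive control; buffer or medium: fresh YPD medium; measure: luminescence rise reflecting yeast cell lysis; measured by: luminescent adenylate kinase detection reagent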
# HIV Env fusion = blocks HIV Env-driven cell-cell fusion | hit rate 1.1% among 360,000 | HeLa-JRFL Env/CEM21 cell fusion, luciferase | inhibition, % at 12.3 µM | AID 651610;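 active = mean replicate inhibition score of at least 50 and every replicate individually at or above 50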;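 note: 0% = plate neutral controls and 100% = maraviroc near 300 nM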
# * marks the source's active call; other numbers are inactive results; nt = not tested or not shown; [ ] = another dose, or the depositor's remark. Shown are actives, neighbours in structure and some others; about 2.4% of the full set was active somewhere.
SMILES,dFosB act,miR-122 sensor,Rtt109 HAT inh,INS-1E GSIS act,Cneo AK release,HIV Env fusion
CCOC(=O)c1c(C)[nH]c(C(=O)OCC(=O)Nc2ccc(Cl)cn2)c1C,-9,4,13,7,0,-4
CC1(C)Cc2c(c(-c3ccco3)nc3n[nH]c(N)c23)CO1,-1,-2,-6,56*,0,nt
CC(C)NC(=O)N(C)C[C@H]1Oc2ccc(NC(=O)C3CC3)cc2CC(=O)N([C@H](C)CO)C[C@H]1C,nt,-1[16.7 µM],nt,5,2,2[16.7 µM]
O=C(C[C@H]1C=C[C@H](NC(=O)CCN2CCCCC2)[C@@H](CO)O1)Nc1ccccc1,nt,nt,nt,12,nt,-52[16.7 µM]
Cc1cccc(-c2ccc([C@@H]3[C@H](CO)N4C(=O)CN(C(=O)c5cnccn5)C[C@@H]34)cc2)c1,nt,nt,nt,11,nt,nt
Cc1ccc(S(=O)(=O)N(C)C[C@@H]2Oc3ncc(/C=C/c4ccccc4)cc3C(=O)N([C@H](C)CO)C[C@@H]2C)cc1,nt,3[16.7 µM],nt,-13,0,75*[16.7 µM]
C[C@@H]1CCCCO[C@@H](CN(C)S(=O)(=O)c2ccccc2)[C@H](C)CN([C@@H](C)CO)C(=O)c2cc(NC(=O)Nc3ccc(F)cc3)ccc2O1,nt,-4[16.7 µM],nt,-9,105*,33[16.7 µM]
CCOc1ccc(NC(=O)CCC(=O)NNC(=O)COc2ccc(C)cc2)cc1,-5,nt,-7,-1,nt,-13
COc1ccc(CCNC(N)=S)cc1OC,1,4,-2,53*,0,nt
COCCCn1c(=O)/c(=C\c2ccccc2OC(F)F)s/c1=C(/C#N)C(N)=O,-13,167*,-5,-5,3,32
Clc1ccc(CN(Cc2ccccc2)C(c2cccs2)c2nnnn2C2CCCC2)cc1 (configuration not stated),-15,3,-8,nt,3,94*
CCOC(=O)c1c(CSc2ccccc2)oc2cc(Br)c(O)c(CN(C)C)c12,-13,2,0,-30,nt,127*
C[C@@H]1CCCCO[C@@H](CN(C)Cc2ccc(C(F)(F)F)cc2)[C@H](C)CN([C@H](C)CO)C(=O)c2cc(NC(=O)Nc3ccc4c(c3)OCO4)ccc2O1,nt,-9[16.7 µM],nt,-13,3,65*[16.7 µM]
CC[C@@]12C(=O)N(c3cccc(Cl)c3)C(=O)N1[C@H](c1ccc(Br)cc1)[C@@H]1C(=O)N(C(C)(C)C)C(=O)[C@@H]12,-11,-1,4,-1,-2,84*
C[C@H]1CN([C@@H](C)CO)C(=O)c2c(c3ccccc3n2C)-c2ccccc2CO[C@@H]1CN(C)Cc1ccccc1C(F)(F)F,nt,nt,nt,-2,nt,nt
O=C(OCc1ccccc1)c1cc(S(=O)(=O)N2CCCCC2)ccc1N1CCOCC1,-7,7,-3,-11,-3,-2
COc1ccc2c3c([nH]c2c1)[C@H](CO)N(C(=O)C1CC1)CC31CN(C(=O)c2ccncc2)C1,nt,nt,nt,-12,nt,nt
COc1ccc(NC(=O)C2C3C=CC4(O3)C2C(=O)N(CCN2CCCCC2)C4C(=O)NC2CCCCC2)cc1 (configuration not stated),-11,-6,-3,7,0,-16
O=S(=O)(N[C@@H]1CC[C@@H](CCn2cc(C3(O)CCCC3)nn2)O[C@H]1CO)c1ccc(Cl)cc1,nt,-2[16.7 µM],nt,-5,-3,3[16.7 µM]
CC(=O)Nc1ccc(NS(=O)(=O)c2cc(-c3cnc(C4CC4)o3)ccc2C)cc1,-8,10,4,10,0,3
Cc1ccccc1S(=O)(=O)N[C@@H]1CC[C@H](CCNS(=O)(=O)c2cccc(F)c2)O[C@@H]1CO,nt,nt,nt,-6,45,10[16.7 µM]
CC(C)c1ccc(NC(=O)C2=CC=CN3CCS(=O)(=O)N=C23)cc1,-4,nt,-6,50*,nt,-27
CC(C)NC(=O)N(C)C[C@H]1OCCCC[C@@H](C)Oc2ccc(NC(=O)C3CCCCC3)cc2C(=O)N([C@@H](C)CO)C[C@H]1C,nt,-3[16.7 µM],nt,6,-1,-19[16.7 µM]
Cc1cccc(C(=O)Oc2ccccc2C2C[C@]3(C)CC(=O)NC3N2C(=O)c2cccc(C)c2)c1 (some centres not stated),-17,6,11,nt,0,48*
CCSc1ccc([C@@H]2[C@@H]3C(=O)N(CC)C(=O)[C@@H]3[C@]3(C(=O)OC)CCCCN23)cc1,-6,1,-11,nt,2,63*
O=C(CSc1nc2ccccc2[nH]1)NC1CCCC1,-17,nt,-3,3,0,-9
COc1ccc(C)cc1NC(=O)Cn1c(=O)oc2ccccc21,19*,-4,3,33,-1,-2
COc1ccc2cc(CN(CC3CCCO3)S(=O)(=O)c3ccccc3)c(=O)[nH]c2c1 (configuration not stated),-11,14,nt,nt,3,nt
O=C(N[C@@H]1CC[C@H](CCNC(=O)C2CCC2)O[C@@H]1CO)c1ccccn1,nt,nt,nt,-14,0,3[16.7 µM]
